Test [1] has as its target Actin, cytoplasmic 1 (Homo sapiens) (UniProt P60709). Kind of test: Binding affinity to beta-actin in human CCRF-CEM cells after 30 mins by Western blot method. Format: cell-based.
Test [2] addresses Pyruvate kinase PKM (Homo sapiens) (UniProt P14618). Description: Binding affinity to PKM2 in human CCRF-CEM cells after 30 mins by Western blot method. Format: cell-based.
In test [3] the target is T1, Elongation factor 1-alpha 1 (Homo sapiens) (UniProt P68104).
T1 sequence (whole entry): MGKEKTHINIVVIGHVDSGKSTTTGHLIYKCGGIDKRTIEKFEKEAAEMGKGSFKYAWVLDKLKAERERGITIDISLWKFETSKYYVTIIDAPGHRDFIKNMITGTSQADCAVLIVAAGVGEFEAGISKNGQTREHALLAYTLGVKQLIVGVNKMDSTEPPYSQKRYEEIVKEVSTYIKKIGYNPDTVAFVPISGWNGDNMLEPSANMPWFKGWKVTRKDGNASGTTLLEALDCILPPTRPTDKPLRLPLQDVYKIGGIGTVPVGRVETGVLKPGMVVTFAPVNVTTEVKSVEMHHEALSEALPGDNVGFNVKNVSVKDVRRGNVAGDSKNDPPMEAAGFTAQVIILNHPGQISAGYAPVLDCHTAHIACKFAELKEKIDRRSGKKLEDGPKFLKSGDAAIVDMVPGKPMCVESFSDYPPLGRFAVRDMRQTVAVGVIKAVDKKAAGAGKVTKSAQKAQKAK
Kind of test: Binding affinity to eEF1A1 in human CCRF-CEM cells after 30 mins by Western blot method. The format is cell-based. On the technique in general: In western blotting, separated proteins are transferred to a membrane and probed.

Test [4] concerns the target T1, Elongation factor 1-alpha 1 (Homo sapiens). Kind of test: Binding affinity to recombinant human eEF1A1 expressed in HEK293 cells by ITC. The gist of the method: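 Isothermal titration calorimetry recorded the heat changes on titrating ligand into eEF1A1. Binding enthalpy and association constant (Ka) were derived from the titration profiles.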
Test [5] concerns BJ. Description: Antiproliferative activity against human BJ cells after 72 hrs by MTT assay. The format is cell-based. Background: Tetrazolium assays rely on reduction of a dye to a coloured formazan, in cell work by metabolically active cells.
In test [6] the test system is U2OS. Kind of test: Antiproliferative activity against human U2OS cells after 72 hrs by MTT assay. The format is functional, cell-based.
A further test relates to HCT-116. Description: Antiproliferative activity against human HCT116 cells after 72 hrs by MTT assay. The settings on record: HCT-116, 72 h. The format is functional, cell-based.
Test [7] relates to A549. Description: Antiproliferative activity against human A549 cells after 72 hrs by MTT assay. The format is functional, cell-based. The conditions noted are these: A549, 72 h.
Test [8] concerns K562. Description: Antiproliferative activity against human K562 cells after 72 hrs by MTT assay. The settings on record: K562, 72 h. The format is functional, cell-based.
The test system of test [9] is CCRF-CEM. Kind of test: Antiproliferative activity against human CCRF-CEM cells after 72 hrs by MTT assay. Format: functional, cell-based.
The test system of test [10] is K562. Kind of test: Antiproliferative activity against taxol resistant human K562 cells after 72 hrs by MTT assay. Format: functional, cell-based. The conditions noted are these: K562, 72 h.
Test [11] in a line: Antiproliferative activity against human CEM-DNR-bulk cells after 72 hrs by MTT assay. The format is functional, cell-based.
A short description of test [12]: Antiproliferative activity against human CEM-DNR-bulk cells by MTT assay. The format is functional, cell-based.
Test [13] deals with BJ. Kind of test: Antiproliferative activity against human BJ cells by MTT assay. The format is cell-based.
In test [14] the test system is A549. Kind of test: Antiproliferative activity against human A549 cells by MTT assay. The format is functional, cell-based.
Test [15] deals with K562. Kind of test: Antiproliferative activity against human K562 cells by MTT assay. Format: functional, cell-based.
Test [16] has as its system CCRF-CEM. Kind of test: Antiproliferative activity against human CCRF-CEM cells by MTT assay. The format is functional, cell-based.
Test [17] concerns U2OS. Kind of test: Antiproliferative activity against human U2OS cells by MTT assay. The format is functional, cell-based.
Test [18] has as its system K562. Kind of test: Antiproliferative activity against taxol resistant human K562 cells by MTT assay. The format is functional, cell-based.
Test [19] deals with Actin, cytoplasmic 1 (Homo sapiens) (UniProt P60709). Description: Binding affinity to beta-actin in human CCRF-CEM cells after 30 mins by HPLC-MS based SDS-PAGE analysis. The format is cell-based. The method in brief: (§1)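 Biotinylated 3-HQ ligands (one linked via the quinolinone benzene ring, one via the 2-phenyl ring) were immobilized on streptavidin magnetic beads and incubated with total protein lysate from CCRF-CEM cells. Bound proteins were released, resolved by SDS-PAGE, and identified by mass spectrometry.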

The target of test [20] is Pyruvate kinase PKM (Homo sapiens) (UniProt P14618). Kind of test: Binding affinity to PKM2 in human CCRF-CEM cells after 30 mins by HPLC-MS based SDS-PAGE analysis. Format: cell-based. The method in brief: as §1
The target in test [21] is T1, Elongation factor 1-alpha 1 (Homo sapiens). Kind of test: Binding affinity to eEF1A1 in human CCRF-CEM cells after 30 mins by HPLC-MS based SDS-PAGE analysis. The format is cell-based. The method in brief:
as §1

Drawing on ChEMBL document CHEMBL4020837, “Identification of Eukaryotic Translation Elongation Factor 1-α 1 Gamendazole-Binding Site for Binding of 3-Hydroxy-4(1 H)-quinolinones as Novel Ligands with Anticancer Activity” (J Med Chem, 2018), this text covers Activity, Ka and IC50 for 13 compounds.

Activity calls are given as the source filed them. The calls are words filed in the database; no cut-off is given here.

Pyruvate kinase PKM (Homo sapiens), sequence (P14618 2-531 limits assumed): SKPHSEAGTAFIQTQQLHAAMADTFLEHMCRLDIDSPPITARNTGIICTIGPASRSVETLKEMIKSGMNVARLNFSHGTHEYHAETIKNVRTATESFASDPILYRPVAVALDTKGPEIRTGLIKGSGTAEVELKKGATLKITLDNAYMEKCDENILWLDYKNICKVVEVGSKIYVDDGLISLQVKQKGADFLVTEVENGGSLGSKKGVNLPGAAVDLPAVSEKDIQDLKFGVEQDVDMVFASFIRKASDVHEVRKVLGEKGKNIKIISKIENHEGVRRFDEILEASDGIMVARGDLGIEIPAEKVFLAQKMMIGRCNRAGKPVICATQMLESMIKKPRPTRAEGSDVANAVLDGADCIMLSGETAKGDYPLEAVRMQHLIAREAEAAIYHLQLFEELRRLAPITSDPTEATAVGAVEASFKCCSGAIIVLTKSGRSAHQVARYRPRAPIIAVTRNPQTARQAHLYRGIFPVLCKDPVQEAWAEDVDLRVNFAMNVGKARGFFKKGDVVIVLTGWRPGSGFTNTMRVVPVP

In the case of `O=C1N[C@H]2[C@H](CS[C@H]2CCCCC(=O)OCCOCCOCCOCCOCCOCCOCCOCCOCCOCCNc2ccc(-c3[nH]c4ccccc4c(=O)c3O)cc2[N+](=O)[O-])N1`, the result in test [1], in [2] and in [3] was inactive.

On to `O=C(O)/C=C/c1nn(Cc2ccc(Cl)cc2Cl)c2cc(C(F)(F)F)ccc12`, for which the Ka in test [4] is 1.27 ×10⁷ /M.

Usually IC50 stands for the concentration at which inhibition is half-maximal. As to `O=c1c(O)c(-c2ccccc2)[nH]c2ccccc12`, the IC50 with BJ [5] is above 50 µM; in the test on U2OS [6], 47 µM; in the test on HCT-116, 44.2 µM; with A549 [7], above 50 µM; with K562 [8], 48 µM; with CCRF-CEM [9], 26.7 µM. The IC50 came to 27.4 µM in the test on K562 [10] and 22.5 µM in test [11]. The Ka result in test [4] was “inactive”.

For `NC(=O)c1cc(-c2[nH]c3ccccc3c(=O)c2O)ccc1N1CCOCC1`, the IC50 in the test with BJ [5] was found to be 50 µM; in the test with U2OS [6], 50 µM; with HCT-116, 30.6 µM; in the test on A549 [7], 44.4 µM; with K562 [8], 50 µM; in the test with CCRF-CEM [9] it was 16.2 µM. Also, the IC50 (in the test with K562 [10]; in test [11]) was 50 µM in each case. Also, the Ka in test [4] is 6.8 ×10⁶ /M.

Take `O=C(O)c1cc(-c2[nH]c3ccccc3c(=O)c2O)ccc1N1CCOCC1`: the IC50 was found to be 50 µM in the test with BJ [5]; 50 µM in the test on U2OS [6]; 50 µM with HCT-116; 50 µM in the test with A549 [7]; 50 µM in the test with K562 [8]; 49.6 µM in the test on CCRF-CEM [9]. Also, the IC50 (in the test on K562 [10]; in test [11]) was 50 µM each time. Besides, the Ka in [4] is 1.03 ×10⁷ /M.

`NC(=O)c1cc(-c2[nH]c3ccccc3c(=O)c2O)ccc1N1CCCCC1`: the IC50 in the test with BJ [5] amounted to 48.9 µM; in the test with U2OS [6] it was 26 µM; in the test on HCT-116, 4.46 µM; with A549 [7], 9.96 µM; with K562 [8] it was 7.1 µM; in the test with CCRF-CEM [9], 3.34 µM. For the same compound, the IC50 in the test on K562 [10] was found to be 6.41 µM; in test [11], 21.4 µM. Further, the Ka in test [4] was 2.9 ×10⁶ /M.

Take `O=c1c(O)c(-c2ccc(N3CCCCC3)c([N+](=O)[O-])c2)[nH]c2ccccc12`: the half-maximal inhibitory concentration (IC50) in test [12] turned out to be 3 µM; with BJ [13] it was 9.83 µM; with A549 [14], 1.62 µM; in the test on K562 [15] it was 0.75 µM; in the test with CCRF-CEM [16] it was 1.55 µM; with U2OS [17], 7.51 µM. In addition, in the test on K562 [18], 2.02 µM corresponded to half-maximal inhibition (IC50).

Take `CCCCCNC(=O)c1ccc2c(=O)c(O)c(-c3ccc(N4CCCCC4)c(C(N)=O)c3)[nH]c2c1`: the IC50 in the test on BJ [5] was 10.2 µM; in the test on U2OS [6], 0.56 µM; with HCT-116 it was 0.64 µM; in the test with A549 [7], 1.89 µM; with K562 [8], 2.39 µM; with CCRF-CEM [9], 1.73 µM. Moreover, the IC50 with K562 [10] is 32.7 µM; in test [11] it was 8.03 µM. The Ka in [4] came to 5.3 ×10⁶ /M.

With `CCNc1ccc(-c2[nH]c3cc(C(=O)NCCOCCOC(=O)CCCC[C@@H]4SC[C@@H]5NC(=O)N[C@@H]54)ccc3c(=O)c2O)cc1[N+](=O)[O-]`, the result in test [19], in [1], in test [20], in [2], in [21] and in test [3] was Active.

`CCNc1ccc(-c2[nH]c3ccccc3c(=O)c2O)cc1[N+](=O)[O-]`: the IC50 in [12] was 3.01 µM; in the test on BJ [13], 9.39 µM; with A549 [14], 0.94 µM; with K562 [15], 0.66 µM; with CCRF-CEM [16] it was 1.42 µM; in the test with U2OS [17], 9.98 µM. Besides, it took 1.96 µM to reach half-maximal inhibition in the test on K562 [18] (IC50).

Turning to `O=C(O)c1cc(-c2[nH]c3ccccc3c(=O)c2O)ccc1N1CCCCC1`, the IC50 in the test on BJ [5] turned out to be 50 µM; with U2OS [6] it was 50 µM; in the test on HCT-116 it was 50 µM; in the test with A549 [7], 50 µM; in the test with K562 [8] it was 50 µM; in the test with CCRF-CEM [9] it was 49.6 µM. For the same compound, the concentration for half-maximal inhibition (IC50) (in the test with K562 [10]; in test [11]) was 50 µM each time. The Ka in [4] came to 2.54 ×10⁶ /M.

In the case of `NC(=O)c1cc(-c2[nH]c3cc(C(=O)NCc4ccccc4)ccc3c(=O)c2O)ccc1N1CCCCC1`, the IC50 with BJ [5] was above 50 µM; in the test on U2OS [6], 0.58 µM; in the test with HCT-116 it was 1.01 µM; in the test with A549 [7], 3.77 µM; with K562 [8] it was 8.3 µM; with CCRF-CEM [9], 1.73 µM. For the same compound, the half-maximal inhibitory concentration (IC50) (with K562 [10]; in test [11]) was above 50 µM in each case. Also, the Ka in test [4] was found to be 1.81 ×10⁷ /M.

`CCN(CC)c1ccc(-c2[nH]c3ccccc3c(=O)c2O)cc1[N+](=O)[O-]`: the IC50 in test [12] was determined as 6.75 µM; in the test on BJ [13], 9.73 µM; in the test with A549 [14], 1.89 µM; in the test on K562 [15], 0.75 µM; in the test on CCRF-CEM [16], 1.72 µM; in the test with U2OS [17] it was 8.57 µM. In addition, 2.71 µM corresponded to half-maximal inhibition in the test on K562 [18] (IC50).
